Assay [1] relates to Plasmodium falciparum. Kind of assay: Antimalarial activity against mefloquine-resistant, chloroquine-sensitive Plasmodium falciparum D6 assessed as inhibition of [3H]hypoxanthine uptake in presence of 1 mM folinic acid. Format: functional, organism-based. The gist of the method: (§1)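 Folinic acid reversal assay, adapted from a folic acid reversal method and run in normal plasma, to rule out DHFR inhibition. Parasite growth inhibition (IC50) is measured with 1 mM folinic acid present and compared with the IC50 obtained without folinic acid.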

For assay [2], the system named is Plasmodium falciparum. Kind of assay: Antimalarial activity against multidrug-resistant Plasmodium falciparum TM91C235 assessed as inhibition of [3H]hypoxanthine uptake in presence of 1 mM folinic acid. Format: functional, organism-based. In short, it runs like this: as §1
Assay [3] concerns Plasmodium falciparum. Kind of assay: Antimalarial activity against mefloquine-resistant, chloroquine-sensitive Plasmodium falciparum D6 assessed as inhibition of [3H]hypoxanthine uptake. In kind it is functional, organism-based.
In assay [4] the test system is Plasmodium falciparum. Kind of assay: Resistance index, ratio of IC50 for chloroquine-resistant, mefloquine-sensitive Plasmodium falciparum W2 to IC50 for mefloquine-resistant, chloroquine-sensitive Plasmodium falciparum D6. Format: functional.
In assay [5] the test system is Plasmodium falciparum. Briefly: Antimalarial activity against multidrug-resistant Plasmodium falciparum TM91C235 assessed as inhibition of [3H]hypoxanthine uptake. Format: functional, organism-based.
Assay [6] concerns Plasmodium falciparum. Kind of assay: Resistance index, ratio of IC50 for Plasmodium falciparum multidrug-resistant TM91C235 to IC50 for mefloquine-resistant, chloroquine-sensitive Plasmodium falciparum D6. In kind it is functional.
For assay [7], the system named is Plasmodium falciparum. Briefly: Antimalarial activity against chloroquine-resistant, mefloquine-sensitive Plasmodium falciparum W2 assessed as inhibition of [3H]hypoxanthine uptake. In kind it is functional, organism-based.

pIC50: −log10 of the molar value. Activity calls are given as the source filed them. No cut-off for these calls is given here.

With `CCc1nc(N)nc(N)c1-c1ccc(Cl)cc1`, the outcome in the assay on Plasmodium falciparum [1] and with Plasmodium falciparum [2] was inactive.
`Cl.Cl.Cl.Nc1nccc2ccc(NCc3cccc(Cl)c3)cc12`: the pIC50 with Plasmodium falciparum [3] was 7.19; in the assay with Plasmodium falciparum [5], 6.80; with Plasmodium falciparum [7] it was 6.44. Also, the “Ratio IC50” value with Plasmodium falciparum [4] was 5.55; in the assay on Plasmodium falciparum [6] it was 2.44. For the same compound, the outcome with Plasmodium falciparum [1] and in the assay with Plasmodium falciparum [2] was Active.
For `Cl.Cl.Nc1nccc2ccc(NCc3cccc(C(F)(F)F)c3)cc12`, the pIC50 in the assay with Plasmodium falciparum [3] was 7.30; in the assay with Plasmodium falciparum [5], 7.14; with Plasmodium falciparum [7], 6.59. Moreover, the figures for the “Ratio IC50” value in the assay on Plasmodium falciparum [4] and in the assay with Plasmodium falciparum [6] were 5.2 and 1.44, respectively.
On to `Cl.Cl.Nc1nccc2ccc(NCc3cccc(Br)c3)cc12`, for which the values for the pIC50 in the assay on Plasmodium falciparum [3], in the assay on Plasmodium falciparum [5] and with Plasmodium falciparum [7] were 6.99, 6.85 and 6.38, respectively. Also, the entries for the “Ratio IC50” value with Plasmodium falciparum [4] and with Plasmodium falciparum [6] were 4.09 and 1.38, respectively.
With `Cl.Cl.Nc1nccc2ccc(NCc3ccccc3)cc12`, the pIC50 is 6.67 with Plasmodium falciparum [3], 6.31 in the assay on Plasmodium falciparum [5] and 5.85 in the assay on Plasmodium falciparum [7]. The “Ratio IC50” value with Plasmodium falciparum [4] turned out to be 6.59; in the assay on Plasmodium falciparum [6], 2.29.
In the case of `Cl.Cl.Cl.Nc1nccc2ccc(NCc3ccc(Cl)cc3)cc12`, the pIC50 is 7.13 with Plasmodium falciparum [3], 6.69 in the assay on Plasmodium falciparum [5] and 6.38 with Plasmodium falciparum [7]. The “Ratio IC50” value in the assay with Plasmodium falciparum [4] was 5.67; in the assay on Plasmodium falciparum [6], 2.78. Also, the result with Plasmodium falciparum [1] and with Plasmodium falciparum [2] was Active.
For the compound `CCN(CC)CCCC(C)Nc1ccnc2cc(Cl)ccc12` (configuration not stated), the outcome in the assay with Plasmodium falciparum [1] and in the assay on Plasmodium falciparum [2] was Active.
With `OC(c1cc(C(F)(F)F)nc2c(C(F)(F)F)cccc12)C1CCCCN1` (configuration not stated) [MEFLOQUINE], the pIC50 with Plasmodium falciparum [3] was 7.70; with Plasmodium falciparum [5], 7.43. Moreover, the “Ratio IC50” value was determined as 0.289 in the assay with Plasmodium falciparum [4] and 1.85 in the assay on Plasmodium falciparum [6].
As to `Nc1nc(N)c2cc(NCc3cccc(Br)c3)ccc2n1`, the negative-log IC50 (pIC50) is over 9.85 in the assay with Plasmodium falciparum [3], 7.68 with Plasmodium falciparum [5] and 8.68 with Plasmodium falciparum [7]. Also, the figures for the “Ratio IC50” value in the assay with Plasmodium falciparum [4] and in the assay on Plasmodium falciparum [6] were 14.6 and 147, respectively.
On the same counts, the results for `Cl.Cl.Cl.Cl.Nc1nccc2ccc(NCc3ccc(Cl)c(Cl)c3)cc12` are 7.16, 6.95, 6.34, 6.58 and 1.6.

Source of the values: ChEMBL document CHEMBL1641438, “In vitro efficacy of 7-benzylamino-1-isoquinolinamines against Plasmodium falciparum related to the efficacy of chalcones” (Bioorg Med Chem Lett, 2011).
